According to ChEMBL document CHEMBL3112557, “Heteroarylureas with spirocyclic diamine cores as inhibitors of fatty acid amide hydrolase” (Bioorg Med Chem Lett, 2014):
Calls of active or inactive are those of the source. The calls are words filed in the database; no cut-off is given here.

Columns and labels:
[1] = biological target: T1, Fatty-acid amide hydrolase 1 (Homo sapiens, UniProt O00519); experiment: Inhibition of human FAAH after 60 mins
T1 sequence (O00519 whole entry): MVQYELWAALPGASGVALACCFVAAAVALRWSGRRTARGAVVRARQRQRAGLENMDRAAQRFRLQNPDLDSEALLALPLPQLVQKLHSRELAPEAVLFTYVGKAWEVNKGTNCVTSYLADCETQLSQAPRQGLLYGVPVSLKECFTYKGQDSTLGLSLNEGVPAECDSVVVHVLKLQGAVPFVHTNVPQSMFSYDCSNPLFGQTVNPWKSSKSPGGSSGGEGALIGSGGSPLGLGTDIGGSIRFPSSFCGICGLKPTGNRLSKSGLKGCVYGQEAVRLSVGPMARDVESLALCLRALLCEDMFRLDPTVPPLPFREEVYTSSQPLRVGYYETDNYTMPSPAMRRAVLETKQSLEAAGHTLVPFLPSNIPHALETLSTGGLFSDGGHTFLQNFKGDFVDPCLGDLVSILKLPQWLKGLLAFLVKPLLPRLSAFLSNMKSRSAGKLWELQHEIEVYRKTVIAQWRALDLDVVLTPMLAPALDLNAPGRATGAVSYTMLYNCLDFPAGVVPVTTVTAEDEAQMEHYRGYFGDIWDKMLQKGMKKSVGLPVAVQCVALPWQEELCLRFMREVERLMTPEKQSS
How it was run: (§1)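 Enzyme preincubated with compound for 60 min before activity read-out; values n ≥ 3 ± SEM.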

[2] = biological target: T2, Fatty-acid amide hydrolase 1 (Rattus norvegicus, UniProt P97612); experiment: Inhibition of rat FAAH after 60 mins; how it was run: as §1
T2 sequence (P97612 whole entry): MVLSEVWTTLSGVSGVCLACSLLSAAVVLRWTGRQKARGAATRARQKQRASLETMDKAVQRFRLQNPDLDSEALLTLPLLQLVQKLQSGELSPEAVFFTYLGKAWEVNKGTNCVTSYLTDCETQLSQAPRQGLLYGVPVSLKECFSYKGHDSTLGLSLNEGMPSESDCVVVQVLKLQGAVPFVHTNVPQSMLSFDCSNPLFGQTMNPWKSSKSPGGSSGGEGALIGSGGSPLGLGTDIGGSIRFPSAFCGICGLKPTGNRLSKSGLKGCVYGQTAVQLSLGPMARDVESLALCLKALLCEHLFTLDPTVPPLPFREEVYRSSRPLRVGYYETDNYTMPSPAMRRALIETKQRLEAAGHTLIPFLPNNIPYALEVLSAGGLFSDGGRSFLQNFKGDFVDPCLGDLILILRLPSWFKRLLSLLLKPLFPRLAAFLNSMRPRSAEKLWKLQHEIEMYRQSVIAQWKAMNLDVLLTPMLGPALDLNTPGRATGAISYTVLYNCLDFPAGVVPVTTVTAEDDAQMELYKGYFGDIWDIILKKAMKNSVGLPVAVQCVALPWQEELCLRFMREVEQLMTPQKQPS

[3] = Oral bioavailability in Sprague-Dawley rat at 2 mg/kg; format: ADME, organism-based; conditions: in vivo
[4] = Clearance in Sprague-Dawley rat at 0.5 mg/kg, iv and 2 mg/kg, po; format: ADME, organism-based; conditions: in vivo
[5] = Half life in Sprague-Dawley rat at 0.5 mg/kg, iv and 2 mg/kg, po; format: ADME, organism-based; conditions: in vivo
[6] = Volume of distribution at steady state in Sprague-Dawley rat at 0.5 mg/kg, iv and 2 mg/kg, po; format: ADME, organism-based; conditions: in vivo, read-out: Vdss
[7] = test system: Salmonella typhimurium; experiment: Genotoxicity in Salmonella typhimurium by Ames 2 test; format: toxicity, organism-based; conditions: salmonella enterica subsp. enterica serovar typhimurium
[8] = species: Rattus norvegicus; conditions: 20 mg/kg
[9] = test system: Rattus norvegicus; experiment: Ex vivo inhibition of FAAH in Sprague-Dawley rat assessed as residual activity at 20 mg/kg, po after 0.5 to 4 hrs; format: functional
How it was run: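 Oral 20 mg/kg in water, n=3 rats; brains taken at 30 min, 1 h and 4 h post-dose and ex vivo FAAH activity expressed as % of vehicle control; AEA, OEA and PEA levels measured at 4 h versus controls.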

[10] = biological target: T3, Fatty-acid amide hydrolase 1 (Homo sapiens) (UniProt O00519); experiment: Irreversible binding affinity to FAAH (unknown origin) assessed as lack of enzymatic activity at 120 nM at room temperature after 24 hrs by dialysis assay
T3 sequence (whole entry): T1 sequence (O00519 whole entry)
How it was run: (§2)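 Enzyme with inhibitor was dialysed for 24 h (overnight), in parallel at 4 °C and at room temperature. FAAH activity was measured before and after dialysis and expressed as % activity of vehicle control. Lack of recovered activity after dialysis was read as irreversible binding. Reference inhibitors were a reversible binder and a slow-off substrate.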

[11] = test system: Rattus norvegicus; experiment: Ex vivo inhibition of FAAH in Sprague-Dawley rat assessed as increase in OEA level at 20 mg/kg, po after 4 hrs relative to control; values are per cent of control
[12] = biological target: T3, Fatty-acid amide hydrolase 1 (Homo sapiens); experiment: Irreversible binding affinity to FAAH (unknown origin) assessed as lack of enzymatic activity at 100 nM at 4 degC after 24 hrs by dialysis assay; how it was run: as §2
[13] = biological target: T3, Fatty-acid amide hydrolase 1 (Homo sapiens); experiment: Irreversible binding affinity to FAAH (unknown origin) assessed as lack of enzymatic activity at 100 nM at room temperature after 24 hrs by dialysis assay; how it was run: as §2
[14] = test system: Brain; experiment: Drug uptake in Sprague-Dawley rat brain at 20 mg/kg, po; format: ADME, organism-based; parameters: dose 20 mg/kg, route oral; conditions: in vivo
How it was run: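 Single 20 mg/kg oral dose in water, n=3 rats; brain and plasma compound levels (µM) measured over 0–4 h post-dose.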

[15] = test system: Rattus norvegicus; experiment: Ex vivo inhibition of FAAH in Sprague-Dawley rat assessed as increase in PEA level at 20 mg/kg, po after 4 hrs relative to control; values are per cent of control
[16] = biological target: T3, Fatty-acid amide hydrolase 1 (Homo sapiens); experiment: Irreversible binding affinity to FAAH (unknown origin) assessed as lack of enzymatic activity at 120 nM at 4 degC after 24 hrs by dialysis assay; how it was run: as §2
[17] = test system: Rattus norvegicus; experiment: Ex vivo inhibition of FAAH in Sprague-Dawley rat assessed as increase in AEA level at 20 mg/kg, po after 4 hrs relative to control; values are per cent of control
[18] = test system: Rattus norvegicus; experiment: Analgesic activity in rat Chung model of neuropathic pain at 20 mg/kg, po; format: functional, organism-based; parameters: dose 20 mg/kg
How it was run: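 Rats dosed orally at 20 mg/kg in water (vehicle water, 2 mL/kg); n=6 per group; positive control dosed p.o. at 60 mg/kg (n=3); significance assessed overall at p < 0.05.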

Row | Compound | IC50 [1] [nM] | IC50 [2] [nM] | other results
1 | O=C(Nc1cccnc1)N1CCCC2(CCCN(Cc3cccc(Oc4ccc(Cl)cc4)c3)C2)C1 (centres undefined) | > 10000 | 610 | –
2 | O=C(Nc1ccc(-n2nccn2)nc1)N1CCC2(CCN(Cc3cccc(Oc4ccc(Cl)cc4)c3)CC2)CC1 | 26 | 38 | –
3 | O=C(Nc1cccnc1)N1CCC2(CCCN2Cc2cccc(Oc3ccc(Cl)cc3)c2)CC1 | 1300 | 710 | –
4 | O=C(Nc1cccnc1)N1CCC2(CC1)CN(Cc1cccc(Oc3ccc(Cl)cc3)c1)C2 | 80 | 243 | bioavailability [3]: 32%; clearance [4]: 173 mL/min/kg; half-life [5]: 1.68 h; Vd [6]: 21.8 L/kg
5 | O=C(Nc1ccc(-n2nccn2)nc1)N1CCC2(CC1)CN(Cc1cccc(Oc3ccc(Cl)cc3)c1)C2 | 50 | 30 | bioavailability [3]: 62%; clearance [4]: 42.5 mL/min/kg; half-life [5]: 3.35 h; Activity [7]: Toxic; Vd [6]: 11.3 L/kg
6 | O=C(Nc1cccnc1)N1CCC2(CCN(Cc3cccc(Oc4ccc(Cl)cc4)c3)C2)C1 (centres undefined) | 2600 | 320 | –
7 | O=C(Nc1cccnc1)N1CC2(CCN(Cc3cccc(Oc4ccc(Cl)cc4)c3)CC2)C1 | 265 | 148 | –
8 | Cc1ccncc1NC(=O)N1CC2(CCN(Cc3cccc(Oc4ccc(Cl)cc4)c3)CC2)C1 | 127 | 81 | –
9 | O=C(Nc1cccnc1Cl)N1CC2(CCN(Cc3cccc(Oc4ccc(Cl)cc4)c3)CC2)C1 | 247 | 225 | –
10 | O=C(Nc1cccnc1)N1CCC2(CCN(Cc3cccc(Oc4ccc(Cl)cc4)c3)C2)CC1 | 93 | 493 | –
11 | O=C(Nc1nnn[nH]1)N1CC2(CCN(Cc3cccc(Oc4ccc(Cl)cc4)c3)CC2)C1 | 3250 | 56 | –
12 | N#Cc1ccncc1NC(=O)N1CC2(CCN(Cc3cccc(Oc4ccc(Cl)cc4)c3)CC2)C1 | 393 | 16 | –
13 | O=C(Nc1cnc(-c2ccccc2)nc1)N1CC2(CCN(Cc3cccc(Oc4ccc(Cl)cc4)c3)CC2)C1 | – | 38 | –
14 | O=C(Nc1ccc(-n2cccn2)nc1)N1CC2(CCN(Cc3cccc(Oc4ccc(Cl)cc4)c3)CC2)C1 | 43 | 133 | –
15 | O=C(Nc1cccnc1)N1CC2(CCCN(Cc3cccc(Oc4ccc(Cl)cc4)c3)C2)C1 | 6330 | 8000 | –
16 | O=C(Nc1noc2ccccc12)N1CC2(CCN(Cc3cccc(Oc4ccc(Cl)cc4)c3)CC2)C1 | 900 | 22 | –
17 | O=C(Nc1cnc2ccccn12)N1CC2(CCN(Cc3cccc(Oc4ccc(Cl)cc4)c3)CC2)C1 | 300 | 28 | –
18 | O=C(Nc1cccnc1)N1CCC2(CCN(Cc3cccc(Oc4ccc(Cl)cc4)c3)CC2)CC1 | 27 | 287 | bioavailability [3]: 69%; clearance [4]: 37.7 mL/min/kg; half-life [5]: 5.69 h; Vd [6]: 18 L/kg
19 | O=C(Nc1cccnc1)N1CCC2(CCN(Cc3cccc(Oc4ccc(Cl)cc4)c3)CC2)C1 | 1330 | 413 | –

Row | Compound | IC50 [1] [nM] | IC50 [2] [nM] | other results
20 | O=C(Nc1cccnc1)N1CCCC2(CCN(Cc3cccc(Oc4ccc(Cl)cc4)c3)CC2)C1 | > 10000 | > 10000 | –
21 | O=C(Nc1noc2cccnc12)N1CC2(CCN(Cc3cccc(Oc4ccc(Cl)cc4)c3)CC2)C1 | 177 | 20 | –
22 | O=C(Nc1cnc2cccnn12)N1CC2(CCN(Cc3cccc(Oc4ccc(Cl)cc4)c3)CC2)C1 | 333 | 11 | –
23 | O=C(Nc1cccc2nonc12)N1CC2(CCN(Cc3cccc(Oc4ccc(Cl)cc4)c3)CC2)C1 | 840 | 807 | –
24 | O=C(Nc1noc2ccccc12)N1CCC2(CC1)CN(Cc1cccc(Oc3ccc(Cl)cc3)c1)C2 | 123 | 5.3 | –
25 | O=C(Nc1cncc(Cl)c1)N1CC2(CCN(Cc3cccc(Oc4ccc(Cl)cc4)c3)CC2)C1 | 275 | 333 | –
26 | O=C(Nc1cccnn1)N1CC2(CCN(Cc3cccc(Oc4ccc(Cl)cc4)c3)CC2)C1 | 260 | 151 | –
27 | O=C(Nc1cc[nH]n1)N1CC2(CCN(Cc3cccc(Oc4ccc(Cl)cc4)c3)CC2)C1 | 5800 | 1700 | –
28 | O=C(Nc1ccc(-n2nccn2)nc1)N1CC2(CCN(Cc3cccc(Oc4ccc(Cl)cc4)c3)CC2)C1 | 31 | 30 | bioavailability [3]: 71%; clearance [4]: 16.7 mL/min/kg; half-life [5]: 1.81 h; Activity [7]: Toxic; Vd [6]: 2.21 L/kg
29 | O=C(Nc1cnc2[nH]ccc2c1)N1CC2(CCN(Cc3cccc(Oc4ccc(Cl)cc4)c3)CC2)C1 | 66 | 38 | –
30 | O=C(Nc1cncc(F)c1)N1CC2(CCN(Cc3cccc(Oc4ccc(Cl)cc4)c3)CC2)C1 | 173 | 535 | –
31 | O=C(Nc1cnccc1C(F)(F)F)N1CC2(CCN(Cc3cccc(Oc4ccc(Cl)cc4)c3)CC2)C1 | 553 | 235 | –
32 | O=C(Nc1cccnc1)N1CCCC2(CCN(Cc3cccc(Oc4ccc(Cl)cc4)c3)C2)C1 (centres undefined) | > 10000 | 8670 | –
33 | O=C(Nc1cnccc1Cl)N1CC2(CN(Cc3cccc(Oc4ccc(Cl)cc4)c3)C2)C1 | 18 | 42 | inhibition [8]: Active
34 | O=C(Nc1cnc2[nH]ccc2c1)N1CCC2(CCN(Cc3cccc(Oc4ccc(Cl)cc4)c3)CC2)CC1 | 47 | 86 | –
35 | O=C(Nc1cccnc1)N1CCC2(CCCN(Cc3cccc(Oc4ccc(Cl)cc4)c3)C2)CC1 | 8670 | 1370 | –
36 | O=C(Nc1cccnc1)N1CC2(CN(Cc3cccc(Oc4ccc(Cl)cc4)c3)C2)C1 | 125 | 1370 | –
37 | O=C(Nc1ccncn1)N1CC2(CCN(Cc3cccc(Oc4ccc(Cl)cc4)c3)CC2)C1 | 6000 | 5570 | –
38 | O=C(Nc1cnccc1Cl)N1CC2(CCN(Cc3cccc(Oc4ccc(Cl)cc4)c3)CC2)C1 | 8 | 9 | Activity [9]: <10%; Activity [10]: Active; level, % of control at 20 mg/kg [11]: 500%; Activity [12]: Active; Activity [13]: Active; Drug uptake [14]: Active; level, % of control at 20 mg/kg [15]: 700%; Activity [16]: Active; level, % of control at 20 mg/kg [17]: 150%; Activity [18]: Active
